pEC50, pIC50, pKd: −log10 of the molar value. The source made the active and inactive calls. No cut-off for these calls is given here.
Experiments:
[1] = Clearance in Cynomolgus monkey at 1 mg/kg, iv and 10 mg/kg, po; type: ADME, organism-based, Macaca fascicularis; conditions: in vivo
Method in brief: (§1)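 Single-dose PK. Rats: male Sprague−Dawley, jugular-catheterized, 1 mg/kg iv in 3:1 PEG400/water (n = 2) and 10 mg/kg po in Pharmatek #6 (n = 3). Female athymic nude mice: 100 mg/kg po in Pharmatek #6 (n = 3). Beagle dogs and male cynomolgus monkeys (n = 3): crossover, 1 mg/kg iv and 10 mg/kg po in 22% HPβCD, overnight fast. Plasma LC-MS/MS to 24 h; noncompartmental parameters, mean ± SD.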

[2] = test system: LNCaP; experiment: Cytotoxicity against human LNCAP cells expressing wild type BRAF after 72 hrs by cell titer blue assay; type: functional, cell-based
Method in brief: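 Cells were grown in ATCC-recommended media and kept overnight in 0.5% serum. They were then exposed to compound for 72 h, and Cell Titer Blue was added for 3 h. EC50 came from fluorometric concentration−response curves, run in duplicate and repeated at least once.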

[3] = biological target: Tyrosine-protein kinase ABL1 (Homo sapiens, UniProt P00519); experiment: Inhibition of Abl1 in human HEK293 cells after 1 hr by competition binding assay; type: cell-based
Chain of Tyrosine-protein kinase ABL1 (P00519 whole entry): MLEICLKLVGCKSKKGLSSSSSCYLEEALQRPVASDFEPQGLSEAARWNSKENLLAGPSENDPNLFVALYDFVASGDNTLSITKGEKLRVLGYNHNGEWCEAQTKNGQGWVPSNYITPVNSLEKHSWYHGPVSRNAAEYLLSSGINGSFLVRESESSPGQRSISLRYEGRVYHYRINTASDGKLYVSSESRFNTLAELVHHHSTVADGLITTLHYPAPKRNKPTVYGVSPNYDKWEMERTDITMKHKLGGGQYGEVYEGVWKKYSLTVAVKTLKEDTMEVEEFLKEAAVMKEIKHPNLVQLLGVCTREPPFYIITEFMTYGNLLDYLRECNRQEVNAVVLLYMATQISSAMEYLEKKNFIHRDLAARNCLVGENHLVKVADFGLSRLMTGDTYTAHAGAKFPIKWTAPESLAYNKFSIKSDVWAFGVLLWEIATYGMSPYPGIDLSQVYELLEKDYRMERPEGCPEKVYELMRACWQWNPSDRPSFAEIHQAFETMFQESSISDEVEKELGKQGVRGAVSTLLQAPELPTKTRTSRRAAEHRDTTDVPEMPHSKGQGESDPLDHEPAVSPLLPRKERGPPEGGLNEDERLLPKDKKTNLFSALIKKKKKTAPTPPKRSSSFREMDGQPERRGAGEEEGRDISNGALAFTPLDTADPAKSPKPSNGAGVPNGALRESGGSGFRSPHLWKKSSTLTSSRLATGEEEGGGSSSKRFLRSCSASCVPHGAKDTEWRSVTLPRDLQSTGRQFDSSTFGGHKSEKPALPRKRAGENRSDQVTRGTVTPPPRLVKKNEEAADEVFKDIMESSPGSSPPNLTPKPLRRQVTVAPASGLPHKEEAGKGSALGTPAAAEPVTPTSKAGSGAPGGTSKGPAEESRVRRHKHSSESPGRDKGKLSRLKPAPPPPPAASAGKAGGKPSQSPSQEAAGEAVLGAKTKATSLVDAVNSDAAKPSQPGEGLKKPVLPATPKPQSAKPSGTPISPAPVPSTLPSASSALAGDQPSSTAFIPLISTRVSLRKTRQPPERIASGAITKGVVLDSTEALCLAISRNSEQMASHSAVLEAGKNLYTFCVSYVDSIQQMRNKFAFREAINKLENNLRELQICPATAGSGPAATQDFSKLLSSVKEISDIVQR
Method in brief: (§2)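 KINOMEscan competition binding. Binding reactions ran at rt for 1 h. Unbound kinase was captured on an immobilized affinity ligand and quantified by qPCR. Each kinase was tested individually.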

[4] = test system: COLO 205; experiment: Antitumor activity against human COLO205 cells xenografted in athymic nude mouse at 30 mg/kg, po bid for 14 days; type: functional, organism-based; design: dose 30 mg/kg
Method in brief: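 Athymic nude mice carried subcutaneous flank Colo-205 xenografts (1 × 10^6 cells), randomized at 150−200 mm3 (n = 10/group). Oral dosing BID for 14 days in 22% HPβCD against vehicle controls. Caliper volumes W2(L/2) taken three times weekly. Partial regression: volume fell in ≥3 successive measurements to below the starting volume while the tumor stayed palpable.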

[5] = biological target: Cytochrome P450 1A2 (Homo sapiens, UniProt P05177); experiment: Inhibition of human CYP1A2; type: ADME
Chain of Cytochrome P450 1A2 (P05177 whole entry, canonical isoform): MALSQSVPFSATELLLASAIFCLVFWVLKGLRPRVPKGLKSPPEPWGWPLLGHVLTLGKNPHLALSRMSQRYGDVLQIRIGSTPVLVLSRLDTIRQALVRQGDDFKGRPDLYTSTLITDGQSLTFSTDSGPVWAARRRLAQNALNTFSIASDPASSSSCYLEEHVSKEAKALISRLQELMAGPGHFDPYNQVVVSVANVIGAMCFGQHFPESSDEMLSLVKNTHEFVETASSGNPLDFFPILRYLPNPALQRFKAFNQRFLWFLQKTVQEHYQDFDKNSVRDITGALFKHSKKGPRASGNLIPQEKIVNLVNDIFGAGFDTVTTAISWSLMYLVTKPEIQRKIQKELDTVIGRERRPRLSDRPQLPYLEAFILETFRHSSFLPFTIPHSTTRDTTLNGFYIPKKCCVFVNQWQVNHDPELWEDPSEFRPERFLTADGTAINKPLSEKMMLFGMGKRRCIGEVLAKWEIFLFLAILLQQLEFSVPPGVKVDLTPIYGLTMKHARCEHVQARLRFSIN
Method in brief: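 Pooled human liver microsomes (0.25 mg/mL) with NADPH (1 mM) and five pooled probe substrates (testosterone, diclofenac, dextromethorphan, mephenytoin, phenacetin). Test compound ran at eight concentrations, 0.31−40 μM, 20 min at 37 °C, with pooled control inhibitors in parallel. Isoform-specific metabolites were measured by LC-MS/MS.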

[6] = Cmax in beagle dog at 10 mg/kg, po; type: ADME, organism-based, Canis lupus familiaris; design: dose 10 mg/kg, route oral; conditions: in vivo; method in brief: as §1
[7] = biological target: Mitogen-activated protein kinase 1 (Homo sapiens, UniProt P28482); experiment: Inhibition of ERK2 in human HEK293 cells after 1 hr by competition binding assay; type: cell-based; method in brief: as §2
Chain of Mitogen-activated protein kinase 1 (P28482 whole entry): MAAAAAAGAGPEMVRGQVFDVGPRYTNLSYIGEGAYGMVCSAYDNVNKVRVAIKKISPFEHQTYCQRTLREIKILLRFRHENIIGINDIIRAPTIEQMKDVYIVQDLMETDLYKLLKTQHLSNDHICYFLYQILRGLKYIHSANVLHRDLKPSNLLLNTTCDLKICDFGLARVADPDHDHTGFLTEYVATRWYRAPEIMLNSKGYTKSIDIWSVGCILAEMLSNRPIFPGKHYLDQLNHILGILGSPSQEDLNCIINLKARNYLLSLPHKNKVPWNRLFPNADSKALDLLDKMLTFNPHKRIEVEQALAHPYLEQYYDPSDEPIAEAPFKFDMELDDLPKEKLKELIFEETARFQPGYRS

[8] = Half life in beagle dog at 1 mg/kg, iv and 10 mg/kg, po; type: ADME, organism-based, Canis lupus familiaris; conditions: in vivo; method in brief: as §1
[9] = test system: Liver; experiment: Intrinsic clearance in dog liver microsomes; type: ADME, Canis lupus familiaris, Microsome
Method in brief: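 Pooled liver microsomes (0.5 mg/mL) were premixed with 0.1 M phosphate buffer pH 7.4, 6.5 mM MgCl2 and test compound (1 μM final, 0.2% DMSO). NADPH (1 mM) started the reaction at 37 °C, in duplicate. Minus-NADPH and testosterone controls were included. Aliquots were taken at 0, 5, 15, 30 and 60 min and quenched in acetonitrile containing internal standard.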

[10] = Half life in dog liver microsomes; type: ADME, Canis lupus familiaris, Microsome
Method in brief: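 Pooled liver microsomes (0.5 mg/mL) in 0.1 M phosphate pH 7.4 with 6.5 mM MgCl2 and compound at 1 μM (0.2% DMSO). NADPH (1 mM) started the reaction at 37 °C, with minus-NADPH and testosterone controls. Aliquots taken at 0, 5, 15, 30 and 60 min were quenched in acetonitrile; duplicates.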

[11] = test system: Liver; experiment: Intrinsic clearance in mouse liver microsomes; type: ADME, Microsome
[12] = AUC (infinity) in Sprague-Dawley rat at 10 mg/kg, po; type: ADME, organism-based; design: time infinity, dose 10 mg/kg, route oral; conditions: plasma; method in brief: as §1

COc1cc2ncnc(Oc3cccc(NC(=O)Nc4cc(C(C)(C)C(F)(F)F)on4)c3)c2cc1OC [CEP-32496]
clearance [1]: 6.7 mL/min/kg | pEC50 [2]: 5.18 | pKd [3]: 8.52 | Activity [4]: Active | pIC50 [5]: < 5.00 | Cmax [6]: 5.2 µM | pKd [7]: < 5.00 | half-life [8]: 12 h | CLH [9]: < 23 µL/min/mg | half-life [10]: > 1 h | CLH [11]: < 23 µL/min/mg | AUC(0-inf) [12]: 74.4 µM·h

Source: ChEMBL document CHEMBL2029242 (J Med Chem, 2012)
